Laboratory results as given in ChEMBL document CHEMBL2375290, “Nonclassical antifolates, part 3: synthesis, biological evaluation and molecular modeling study of some new 2-heteroarylthio-quinazolin-4-ones” (Eur J Med Chem, 2013).
In brackets after ≈: the same amount, converted by molar mass.

Columns and labels:
[1] = Cytotoxicity against human EKVX cells at 10 uM after 48 hrs by coulter counter analysis; type: functional; settings: read-out: GI
[2] = tested on: MCF7; test: Cytotoxicity against human MCF7 cells at 10 uM after 48 hrs by coulter counter analysis; type: functional; settings: MCF7, 48 h, read-out: GI
[3] = tested on: Hs-578T; test: Cytotoxicity against human Hs578T cells at 10 uM after 48 hrs by coulter counter analysis; type: functional; settings: read-out: GI
[4] = tested on: UO-31; test: Cytotoxicity against human UO31 cells at 10 uM after 48 hrs by coulter counter analysis; type: functional; settings: UO-31, 48 h, read-out: GI
[5] = tested on: Escherichia coli; test: Antimicrobial activity against Escherichia coli at 200 ug after 24 hrs by agar disc diffusion method; type: functional; settings: read-out: DIZ
[6] = tested on: MDA-MB-231; test: Cytotoxicity against human MDA-MB-231 cells at 10 uM after 48 hrs by coulter counter analysis; type: functional; settings: MDA-MB-231, 48 h, read-out: GI
[7] = tested on: Staphylococcus aureus; test: Antimicrobial activity against Staphylococcus aureus at 200 ug after 24 hrs by agar disc diffusion method; type: functional; settings: read-out: DIZ
[8] = tested on: CAKI-1; test: Cytotoxicity against human Caki1 cells at 10 uM after 48 hrs by coulter counter analysis; type: functional; settings: CAKI-1, 48 h, read-out: GI
[9] = tested on: RPMI-8226; test: Cytotoxicity against human RPMI8226 cells at 10 uM after 48 hrs by coulter counter analysis; type: functional; settings: RPMI-8226, 48 h, read-out: GI
[10] = tested on: T47D; test: Cytotoxicity against human T47D cells at 10 uM after 48 hrs by coulter counter analysis; type: functional; settings: read-out: GI
[11] = tested on: CCRF-CEM; test: Cytotoxicity against human CCRF-CEM cells at 10 uM after 48 hrs by coulter counter analysis; type: functional; settings: read-out: GI
[12] = tested on: Bacillus subtilis; test: Antimicrobial activity against Bacillus subtilis at 200 ug after 24 hrs by agar disc diffusion method; type: functional; settings: read-out: DIZ
[13] = tested on: PC-3; test: Cytotoxicity against human PC3 cells at 10 uM after 48 hrs by coulter counter analysis; type: functional; settings: PC-3, 48 h, read-out: GI
[14] = tested on: MOLT-4; test: Cytotoxicity against human MOLT4 cells at 10 uM after 48 hrs by coulter counter analysis; type: functional; settings: MOLT-4, 48 h, read-out: GI
[15] = tested on: Bacillus subtilis; test: Antimicrobial activity against Bacillus subtilis after 24 hrs by micro-dilution susceptibility method; type: functional
How it was run: (§1)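 Broth microdilution in Müller-Hinton broth against S. aureus IFO 3060, B. subtilis IFO 3007, E. coli IFO 3301 and P. aeruginosa IFO 3448. These are the same standard strains used in the disc-diffusion primary screen. Compounds were solubilized in DMSO. MIC recorded as the minimal inhibitory concentration.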

[16] = tested on: NCI-H23; test: Cytotoxicity against human NCI-H23 cells at 10 uM after 48 hrs by coulter counter analysis; type: functional; settings: NCI-H23, 48 h, read-out: GI
[17] = tested on: SN12C; test: Cytotoxicity against human SN12C cells at 10 uM after 48 hrs by coulter counter analysis; type: functional; settings: read-out: GI
[18] = tested on: UACC-62; test: Cytotoxicity against human UACC62 cells at 10 uM after 48 hrs by coulter counter analysis; type: functional; settings: UACC-62, 48 h, read-out: GI
[19] = tested on: HL-60(TB); test: Cytotoxicity against human HL-60(TB) cells at 10 uM after 48 hrs by coulter counter analysis; type: functional; settings: HL-60, 48 h, read-out: GI
[20] = tested on: NCI-H226; test: Cytotoxicity against human NCI-H226 cells at 10 uM after 48 hrs by coulter counter analysis; type: functional; settings: NCI-H226, 48 h, read-out: GI
[21] = tested on: A498; test: Cytotoxicity against human A498 cells at 10 uM after 48 hrs by coulter counter analysis; type: functional; settings: A498, 48 h, read-out: GI
[22] = tested on: A549; test: Cytotoxicity against human A549/ATCC cells at 10 uM after 48 hrs by coulter counter analysis; type: functional; settings: A549, 48 h, read-out: GI
[23] = Cytotoxicity against human NCI-ADR-RES cells at 10 uM after 48 hrs by coulter counter analysis; type: functional; settings: read-out: GI
[24] = tested on: Staphylococcus aureus; test: Antimicrobial activity against Staphylococcus aureus after 24 hrs by micro-dilution susceptibility method; type: functional; how it was run: as §1
[25] = tested on: MDA-MB-435; test: Cytotoxicity against human MDA-MB-435 cells at 10 uM after 48 hrs by coulter counter analysis; type: functional; settings: MDA-MB-435, 48 h, read-out: GI
[26] = tested on: SF-295; test: Cytotoxicity against human SF295 cells at 10 uM after 48 hrs by coulter counter analysis; type: functional; settings: SF-295, 48 h, read-out: GI
[27] = tested on: SNB-19; test: Cytotoxicity against human SNB19 cells at 10 uM after 48 hrs by coulter counter analysis; type: functional; settings: SNB-19, 48 h, read-out: GI
[28] = tested on: NCI-H522; test: Cytotoxicity against human NCI-H522 cells at 10 uM after 48 hrs by coulter counter analysis; type: functional; settings: NCI-H522, 48 h, read-out: GI
[29] = tested on: Pseudomonas aeruginosa; test: Antimicrobial activity against Pseudomonas aeruginosa at 200 ug after 24 hrs by agar disc diffusion method; type: functional; settings: read-out: DIZ
[30] = tested on: RXF 393; test: Cytotoxicity against human RXF393 cells at 10 uM after 48 hrs by coulter counter analysis; type: functional; settings: RXF 393, 48 h, read-out: GI
[31] = tested on: Micrococcus luteus; test: Antimicrobial activity against Micrococcus luteus at 200 ug after 24 hrs by agar disc diffusion method; type: functional; settings: read-out: DIZ
[32] = tested on: SNB-75; test: Cytotoxicity against human SNB75 cells at 10 uM after 48 hrs by coulter counter analysis; type: functional; settings: SNB-75, 48 h, read-out: GI
[33] = tested on: OVCAR-4; test: Cytotoxicity against human OVCAR4 cells at 10 uM after 48 hrs by coulter counter analysis; type: functional; settings: OVCAR-4, 48 h, read-out: GI
[34] = tested on: SR; test: Cytotoxicity against human SR cells at 10 uM after 48 hrs by coulter counter analysis; type: functional; settings: read-out: GI
[35] = tested on: LOX IMVI; test: Cytotoxicity against human LOXIMVI cells at 10 uM after 48 hrs by coulter counter analysis; type: functional; settings: read-out: GI
[36] = tested on: Escherichia coli; test: Antimicrobial activity against Escherichia coli after 24 hrs by micro-dilution susceptibility method
[37] = tested on: SK-MEL-5; test: Cytotoxicity against human SK-MEL-5 cells at 10 uM after 48 hrs by coulter counter analysis; type: functional; settings: SK-MEL-5, 48 h, read-out: GI
[38] = biological target: T1, Dihydrofolate reductase (Bos taurus, UniProt P00376); test: Inhibition of bovine DHFR after 2 mins by spectrophotometry
T1 sequence (P00376 whole entry): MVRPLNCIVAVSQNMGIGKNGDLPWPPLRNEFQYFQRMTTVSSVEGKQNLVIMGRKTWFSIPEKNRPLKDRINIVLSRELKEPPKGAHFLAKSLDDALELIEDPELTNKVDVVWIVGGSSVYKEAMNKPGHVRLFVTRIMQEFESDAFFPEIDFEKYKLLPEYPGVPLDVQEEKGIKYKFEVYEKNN

[39] = tested on: IGROV-1; test: Cytotoxicity against human IGROV1 cells at 10 uM after 48 hrs by coulter counter analysis; type: functional; settings: IGROV-1, 48 h, read-out: GI
[40] = tested on: Malme-3M; test: Cytotoxicity against human MALME-3M cells at 10 uM after 48 hrs by coulter counter analysis; type: functional; settings: read-out: GI

COc1cc2nc(Sc3ncccc3C(=O)O)n(-c3ccccc3)c(=O)c2cc1OC
inhibition of growth at 10 µM [1]: < 10% | inhibition of growth at 10 µM [2]: < 10% | inhibition of growth at 10 µM [3]: < 10% | inhibition of growth at 10 µM [4]: 12% | zone of inhibition at 200 µg/disc [5]: 22 mm | inhibition of growth at 10 µM [6]: < 10% | zone of inhibition at 200 µg/disc [7]: 20 mm | inhibition of growth at 10 µM [8]: 17.7% | inhibition of growth at 10 µM [9]: < 10% | inhibition of growth at 10 µM [10]: < 10% | inhibition of growth at 10 µM [11]: < 10% | zone of inhibition at 200 µg/disc [12]: 22 mm | inhibition of growth at 10 µM [13]: < 10% | inhibition of growth at 10 µM [14]: < 10% | MIC [15]: 4 µg/mL (≈ 9.19 µM) | inhibition of growth at 10 µM [16]: < 10% | inhibition of growth at 10 µM [17]: < 10% | inhibition of growth at 10 µM [18]: < 10% | inhibition of growth at 10 µM [19]: < 10% | inhibition of growth at 10 µM [20]: 12% | inhibition of growth at 10 µM [21]: < 10% | inhibition of growth at 10 µM [22]: < 10% | inhibition of growth at 10 µM [23]: < 10% | MIC [24]: 4 µg/mL (≈ 9.19 µM) | inhibition of growth at 10 µM [25]: < 10% | inhibition of growth at 10 µM [26]: < 10% | inhibition of growth at 10 µM [27]: < 10% | inhibition of growth at 10 µM [28]: 11.4% | zone of inhibition at 200 µg/disc [29]: 8 mm | inhibition of growth at 10 µM [30]: < 10% | zone of inhibition at 200 µg/disc [31]: 15 mm | inhibition of growth at 10 µM [32]: < 10% | inhibition of growth at 10 µM [33]: < 10% | inhibition of growth at 10 µM [34]: < 10% | inhibition of growth at 10 µM [35]: < 10% | MIC [36]: 2 µg/mL (≈ 4.59 µM) | inhibition of growth at 10 µM [37]: < 10% | IC50 [38]: 7 µM | inhibition of growth at 10 µM [39]: < 10% | inhibition of growth at 10 µM [40]: < 10%
